Active and inactive are the calls of the source.
What was measured:
[1] = system: BaF3; type: cell-based; conditions: Mus musculus, dose 10-1000 nM, time 6.0 hrs
[2] = system: BaF3; assay: Inhibition of EGFR-T790M/del19 mutant in mouse BaF3 cells assessed as inhibition of S6 phosphorylation at 10 to 1000 nM incubated for 6 hrs by Western blotting analysis; type: cell-based; conditions: dose 10-1000 nM
Outline: (§1)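 Ba/F3 cells carrying the stated EGFR mutant were made IL-3-independent after 1 week of 7 µM blasticidin selection. They were grown in low-glucose DMEM with 10% FBS and exposed to inhibitor for 6 h. Cells were washed in cold PBS, lysed in SDS buffer (100 mM Tris, 1% SDS, 10% glycerol) and boiled 5 min. Protein was measured by BCA, run on SDS-PAGE, transferred to PVDF, blocked in 5% BSA or milk/TBS-T, and immunoblotted.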

[3] = system: PC-9; assay: Inhibition of EGFR T790M/del19 mutant in human PC-9 cells assessed as reduction in EGFR phosphorylation at 10 to 1000 nM by Western blotting analysis; type: cell-based; conditions: dose 10-1000 nM
[4] = system: PC-9; conditions: Homo sapiens, dose 75.0 mg/kg, route po, time 60.0 day
[5] = system: Epidermal growth factor receptor (Homo sapiens), P00533 [UNDEFINED MUTATION]; conditions: PC-9, dose 500.0 nM, time 48.0 hrs
[6] = system: PC-9; conditions: Homo sapiens, dose 75.0 mg/kg, route po, time 60.0 day; remark: listed apart in the source
[7] = Toxicity against Balb-c nu/nu mouse xenografted with human PC-9 cells expressing EGFR-C797S/T790M/del19 mutant assessed as change in body weight at 75 mg/kg, po administered for 60 days and measured twice weekly in presence of cetuximab; type: organism-based; conditions: in vivo, 1440 h, time 60 day
Outline: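 Balb-c nu/nu mice carried subcutaneous PC9 triple-mutant xenografts (6×10^6 cells in 1:2 Matrigel) and were randomized at ~200 mm³. […] Body weight was measured twice weekly, N=6 per arm.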

[8] = system: PC-9; assay: Anti-tumor activity against EGFR T790M/del19 mutant expressing gefitinib-resistant human PC-9 cells xenografted in Balb-c nu/nu mouse assessed as prolonged survival at 75 mg/kg, po administered for 42 days; type: functional, organism-based; conditions: time 42.0 day
[9] = system: Epidermal growth factor receptor (Homo sapiens), P00533 [UNDEFINED MUTATION]; conditions: PC-9, dose 500.0 nM, time 48.0 hrs; remark: listed apart in the source
[10] = system: BaF3; assay: Inhibition of EGFR-del19 mutant in mouse BaF3 cells assessed as inhibition of S6 phosphorylation at 10 to 1000 nM incubated for 6 hrs by Western blotting analysis; type: cell-based; conditions: dose 10-1000 nM; outline: as §1
[11] = system: PC-9; conditions: Homo sapiens, dose 75.0 mg/kg, route po, time 60.0 day; remark: listed apart in the source
[12] = system: Epidermal growth factor receptor (Homo sapiens), P00533 [UNDEFINED MUTATION]; conditions: PC-9, dose 10-1000 nM
[13] = system: BaF3; assay: Inhibition of EGFR-C797S/T790M/L858R mutant expressed in mouse BaF3 cells assessed as inhibition of Akt phosphorylation at 10 to 1000 nM incubated for 6 hrs by Western blotting analysis; type: cell-based; conditions: dose 10-1000 nM
Outline: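 Ba/F3 cells expressing EGFR-L858R-series mutants treated with inhibitors for 6 h. SDS lysates quantified by BCA, run on SDS-PAGE and blotted to PVDF. Probed for phospho-EGFR (Tyr1068), total EGFR and downstream phospho-proteins.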

[14] = target: Epidermal growth factor receptor (Homo sapiens) (UniProt P00533); conditions: dose 0.01-10000 nM, time 10.0 min
[15] = system: Epidermal growth factor receptor (Homo sapiens), P00533 [UNDEFINED MUTATION]; conditions: MGH121, dose 10-1000 nM
[16] = system: BaF3; conditions: Mus musculus, dose 30-1000 nM, time 6.0 hrs
[17] = system: PC-9; assay: Anti-tumor activity against human PC-9 cells expressing EGFR-C797S/T790M/del19 mutant xenografted in Balb-c nu/nu mouse assessed as decreased tumor growth at 75 mg/kg, po administered for 60 days and measured twice weekly in presence of panitumumab; type: functional, organism-based; conditions: time 60.0 day
Outline: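 PC9 EGFR-C797S/T790M/del19 xenografts in Balb-c nu/nu mice, randomized at ~200 mm³. […] Tumour volume 0.5×length×width² measured twice weekly. Survival by Kaplan-Meier. N = 6. Mann-Whitney U test at days 16 and 23.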

[18] = system: MGH121; assay: Anti-tumor activity against human MGH121 cells expressing EGFR-C797S/T790M/del19 mutant xenografted in SCID-beige mouse assessed as tumor shrinkage at 75 mg/kg, po administered for 40 days and measured twice weekly in presence of cetuximab; type: functional, organism-based; conditions: time 40.0 day
Outline: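 MGH121-res2 cells (EGFR-C797S/T790M/del19) implanted s.c. in SCID-beige mice. Randomized at mean tumour ~200 mm³. […] Tumour volume 0.5×length×width² and body weight measured twice weekly. N = 6, mean ± s.d. Mann-Whitney U test on day 42.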

[19] = system: BaF3; assay: Inhibition of EGFR-T790M/del19 mutant in mouse BaF3 cells assessed as inhibition of ERK phosphorylation at 10 to 1000 nM incubated for 6 hrs by Western blotting analysis; type: cell-based; conditions: dose 10-1000 nM; outline: as §1
[20] = system: Epidermal growth factor receptor (Homo sapiens), P00533 [UNDEFINED MUTATION]; conditions: PC-9, dose 500.0 nM, time 48.0 hrs; remark: listed apart in the source
[21] = system: BaF3; conditions: Mus musculus, dose 10-1000 nM
[22] = system: Epidermal growth factor receptor (Homo sapiens), P00533 [UNDEFINED MUTATION]; conditions: PC-9, dose 500.0 nM, time 48.0 hrs; remark: listed apart in the source
[23] = system: Ba/F3 EGFR-Del19/T790M/C797S; assay: Cytotoxicity against mouse Ba/F3 EGFR-Del19/T790M/C797S cells assessed as growth inhibition at 100 nM incubated for 72 hrs in presence of panitumumab by CellTiter-Glo assay; type: functional, cell-based
[24] = system: PC-9; conditions: Homo sapiens, dose 75.0 mg/kg, route po, time 60.0 day; remark: listed apart in the source
[25] = system: Epidermal growth factor receptor (Homo sapiens), P00533 [UNDEFINED MUTATION]; conditions: PC-9, dose 10-1000 nM; remark: listed apart in the source
[26] = system: Epidermal growth factor receptor (Homo sapiens), P00533 [UNDEFINED MUTATION]; conditions: PC-9, dose 500.0 nM, time 48.0 hrs; remark: listed apart in the source
[27] = system: BaF3; type: cell-based; conditions: Mus musculus, dose 10-1000 nM, time 6.0 hrs; remark: listed apart in the source
[28] = system: Epidermal growth factor receptor (Homo sapiens), P00533 [UNDEFINED MUTATION]; conditions: PC-9, dose 10-1000 nM; remark: listed apart in the source

Sequence of Epidermal growth factor receptor (Homo sapiens), P00533 [UNDEFINED MUTATION] (P00533 whole entry, looked up, stated change not applied): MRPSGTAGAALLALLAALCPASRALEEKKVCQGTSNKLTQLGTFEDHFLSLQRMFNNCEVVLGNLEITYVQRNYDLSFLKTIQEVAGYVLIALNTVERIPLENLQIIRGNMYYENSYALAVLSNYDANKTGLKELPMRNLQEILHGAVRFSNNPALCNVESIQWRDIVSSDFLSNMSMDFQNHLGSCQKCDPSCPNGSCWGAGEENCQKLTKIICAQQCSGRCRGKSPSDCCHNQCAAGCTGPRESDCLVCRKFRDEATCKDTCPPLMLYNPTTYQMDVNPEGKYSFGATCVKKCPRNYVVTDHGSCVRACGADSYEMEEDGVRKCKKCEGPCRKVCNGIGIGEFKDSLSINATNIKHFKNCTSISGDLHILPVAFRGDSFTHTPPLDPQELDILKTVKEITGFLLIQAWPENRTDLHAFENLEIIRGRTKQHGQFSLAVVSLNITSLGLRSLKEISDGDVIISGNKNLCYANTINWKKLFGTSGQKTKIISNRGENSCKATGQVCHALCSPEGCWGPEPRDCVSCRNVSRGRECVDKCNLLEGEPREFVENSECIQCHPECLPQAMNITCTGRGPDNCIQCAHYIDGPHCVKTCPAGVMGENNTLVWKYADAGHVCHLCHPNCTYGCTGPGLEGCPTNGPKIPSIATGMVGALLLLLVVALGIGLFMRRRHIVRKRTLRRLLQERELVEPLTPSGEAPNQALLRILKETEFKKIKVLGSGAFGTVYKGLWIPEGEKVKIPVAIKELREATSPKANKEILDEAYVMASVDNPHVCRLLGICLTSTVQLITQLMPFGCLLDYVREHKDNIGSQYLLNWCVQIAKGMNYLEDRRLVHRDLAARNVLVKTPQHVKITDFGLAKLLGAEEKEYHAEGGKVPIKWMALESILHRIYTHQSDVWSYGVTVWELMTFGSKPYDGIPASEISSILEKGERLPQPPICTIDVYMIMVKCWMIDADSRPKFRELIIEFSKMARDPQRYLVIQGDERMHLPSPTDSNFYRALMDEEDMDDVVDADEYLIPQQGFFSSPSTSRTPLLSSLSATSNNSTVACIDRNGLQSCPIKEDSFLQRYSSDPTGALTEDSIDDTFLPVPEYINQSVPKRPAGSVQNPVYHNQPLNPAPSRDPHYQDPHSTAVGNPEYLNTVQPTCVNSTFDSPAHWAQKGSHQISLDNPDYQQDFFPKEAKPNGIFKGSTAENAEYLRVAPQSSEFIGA
Sequence of Epidermal growth factor receptor (Homo sapiens) (P00533 whole entry): as the sequence (P00533 whole entry, looked up, stated change not applied) above

COc1cc(N2CCC(N3CCN(C)CC3)CC2)ccc1Nc1ncc(Cl)c(Nc2ccccc2P(C)(C)=O)n1 [BRIGATINIB]
inactive: inhibition [26]
Non-Toxic: Activity [7]
active: inhibition [1] | inhibition [2] | inhibition [3] | inhibition [4] | inhibition [5] | inhibition [6] | Activity [8] | inhibition [9] | inhibition [10] | inhibition [11] | inhibition [12] | inhibition [13] | inhibition [14] Dose-Dependent Effect | inhibition [15] | inhibition [16] | Activity [17] | Activity [18] | inhibition [19] | inhibition [20] | inhibition [21] Dose-Dependent Effect | inhibition [22] | growth inhibition (GI) [23] | inhibition [24] | inhibition [25] | inhibition [27] | inhibition [28]
